The record followed here is ChEMBL document CHEMBL4610116, “Salicylanilide Analog Minimizes Relapse of Clostridioides difficile Infection in Mice” (J Med Chem, 2020).

Data set [1] is described as follows: Instantaneous volume of distribution in non-antibioticc-treated C57Bl/6J mouse at 0.3 mg/kg, iv and measured after 5 mins to 24 hrs by LC/MS-SRM analysis. Format: ADME, organism-based. The following applies: in vivo. The procedure, abridged:
(§1)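 Non-antibiotic-treated C57Bl/6J mice given a single i.v. dose of 0.3 mg/kg; n = 3 per time point. Bled at 5, 10, 30 min and 1, 2, 4, 8, 24 h. Plasma mixed with 2 volumes acetonitrile containing internal standard, centrifuged, supernatant quantified by LC/MS-SRM.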

Data set [2] is described as follows: Cmax in non-antibioticc-treated C57Bl/6J mouse at 0.3 mg/kg, iv and measured after 5 mins to 24 hrs by LC/MS-SRM analysis. Conditions: in vivo. Format: ADME, organism-based. Further details: dose 0.3 mg/kg, route intravenous. In short, it runs like this:
as §1

Data set [3] is described as follows: AUC in non-antibioticc-treated C57Bl/6J mouse at 0.3 mg/kg, iv and measured after 5 mins to 24 hrs by LC/MS-SRM analysis. Format: ADME, organism-based. Further details: time upper 24 hr, time lower 0.083 hr, dose 0.3 mg/kg, route intravenous. The following applies: in vivo. The procedure, abridged: as §1
Data set [4] can be described thus: Tmax in cefoperazone-treated C57Bl/6J mouse at 1 mg/kg, po dosed each day for 5 days by LC/MS-SRM analysis. Format: ADME, organism-based. Conditions: in vivo. In short, it runs like this: (§2)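 C57Bl/6J mice pre-treated with cefoperazone 0.5 mg/mL in drinking water for 10 days, then a 2-day washout. Oral dose of 1 mg/kg given daily for 5 days. Bled at 5, 10, 30 min and 1, 2, 4, 10, 24 h after dosing on the first and final days; n = 3 per time point. Plasma mixed with 2 volumes acetonitrile containing internal standard, centrifuged, supernatant analysed by LC/MS-SRM.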

Data set [5] can be described thus: Cytotoxicity in HEK293T/17 cells assessed as reduction in cell viability incubated for 16 hrs by MTS assay. Format: cell-based. Conditions: human. In short, it runs like this: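 HEK 293T/17 cells seeded at 2 × 10⁴ per well in DMEM and allowed to adhere 24 h at 37°C, 5% CO₂. Exposed to 0.020–40 µM compound in DMEM for 16 h, then MTS read-out after 1 h at 37°C. Normalized to untreated cells and to 0.2 mM digitonin; duplicates.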

Data set [6] has as its system Clostridioides difficile. The experiment in a line: Suppression of relapse of Clostridioides difficile 630 infection in cefoperazone-treated C57BL/6J mouse model of recurrent Clostridioides difficile 630 infection assessed as reduction in microbial load (total vegetative cells plus spores) at 5 mg/kg, po for 5 days from day 4 to 9 after infection with spores measured on day 9. Format: functional, organism-based. The procedure, abridged: (§3)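 Five-week-old C57BL/6J mice of both sexes given cefoperazone 0.5 mg/ml in drinking water for 5 days, then a 2-day washout. Oral challenge with C. difficile 630 spores on day 0. Oral gavage in 2-(hydroxypropyl)-cyclodextrin vehicle on days 4–9; n = 6 per group. Body weight recorded daily. Feces or cecal contents suspended 1:10 in PBS, serially diluted and plated on TCCFA, incubated anaerobically at 37°C for 24 h; results as CFU/g.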

Data set [7] can be described thus: Half life in cefoperazone-treated C57Bl/6J mouse at 1 mg/kg, po dosed each day for 5 days by LC/MS-SRM analysis. Format: ADME, organism-based. Conditions: in vivo. The procedure, abridged:
as §2

The nature of data set [8]: Toxicity in sheep RBC assessed as induction of hemolysis at 0.625 to 80 uM incubated for 1 hr at 37 degC relative to control. Format: cell-based, Ovis aries, Erythrocyte. The following applies: sheep red blood cells (erythrocytes), read-out: Activity. The procedure, abridged: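 Sheep erythrocytes washed three times in PBS pH 7.4. A 3% suspension mixed 1:1 with compound in PBS, final 0.625–80 µM, for 1 h at 37°C. Centrifuged at 500 × g and supernatant absorbance read at 540 nm. 1% Triton X-100 served as positive control and 1.6% DMSO in PBS as negative control.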

The nature of data set [9]: Effect on gut microbiota in cefoperazone-treated C57BL/6J mouse model of recurrent Clostridioides difficile 630 infection assessed as increase in abundance of Lachnospiraceae at 5 mg/kg, po for 5 days from day 4 to 9 after infection with spores measured on day day 14 by 16S rRNA Illumina sequencing analysis. Format: ADME, organism-based. The following applies: in vivo, 120 h. In short, it runs like this:
(§4)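 Recurrent CDI model in cefoperazone-treated C57BL/6J mice challenged with strain 630 and gavaged on days 4–9 (n = 6 per group). Cecal tissue snips collected at necropsy underwent 16S rRNA gene community sequencing on Illumina MiSeq.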

Data set [10] has as its system Clostridioides difficile. The experiment in a line: Suppression of relapse of Clostridioides difficile 630 infection in cefoperazone-treated C57BL/6J mouse model of recurrent Clostridioides difficile 630 infection assessed as reduction in microbial load (total vegetative cells plus spores) at 5 mg/kg, po for 5 days from day 4 to 9 after infection with spores. Format: functional, organism-based. In short, it runs like this: as §3

Data set [11] can be described thus: Effect on gut microbiota in cefoperazone-treated C57BL/6J mouse model of recurrent Clostridioides difficile 630 infection assessed as increase in abundance of group-Ruminococcaceae at 5 mg/kg, po for 5 days from day 4 to 9 after infection with spores measured on day day 14 by 16S rRNA Illumina sequencing analysis. Format: ADME, organism-based. Conditions: in vivo, 120 h. The procedure, abridged: as §4

For data set [12], the system named is Clostridioides difficile. The experiment in a line: Suppression of relapse of Clostridioides difficile 630 infection in cefoperazone-treated C57BL/6J mouse model of recurrent Clostridioides difficile 630 infection assessed as reduction in histopathological summary scores at 5 mg/kg, po for 5 days from day 4 to 9 after infection with spores measured on day day 14. Format: functional, organism-based. The procedure, abridged:
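Recurrent CDI model in cefoperazone-treated C57BL/6J mice challenged with strain 630 and gavaged on days 4–9 (n = 6 per group). At necropsy on day 14, H&E-stained cecum and colon scored 0–4 each for edema, inflammatory cell infiltration and epithelial damage. Scoring done blinded by a veterinary pathologist.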

Active and inactive are the calls of the source. The rule behind the calls is not given here. A value given as a limit tells only on which side of the number the result lay.

As for `O=C(Nc1cc(C(F)(F)F)c(Oc2ccc(Cl)cc2)c(C(F)(F)F)c1)c1cc(Cl)cc(Cl)c1O`, in data set [1], the Vc stood at 8.5 mL. In addition, in data set [2], the concentration peaked (Cmax) at 1630 nM. The area under the curve (AUC) (in general, the area under the concentration-time curve, a measure of exposure) in data set [3] amounted to 9.23 µM·h. Also, the Tmax (usually the time at which the peak concentration occurs) in [4] is 2 h. In addition, the Activity in [5] is > 2.5 µM; in data set [9], “Non-Toxic”; in data set [11] it was “Non-Toxic”. Besides, the outcome in the data set with Clostridioides difficile [6], in the data set with Clostridioides difficile [10] and in the data set on Clostridioides difficile [12] was Active. Further, in data set [7], the half-life (commonly the time in which the quantity being followed falls by half) was 10.7 h. In addition, in data set [8], the hemolysis at 1 h, up to 80 µM was < 2%.
